# Assay results from ChEMBL document CHEMBL3286182, “4-aminoquinolone piperidine amides: noncovalent inhibitors of DprE1 with long residence time and potent antimycobacterial activity” (J Med Chem, 2014).
# Active and inactive are the calls of the source. The rule behind the calls is not given here.
# Experiments:
# [1] = system: Mycobacterium tuberculosis; experiment: Antimycobacterial activity against Mycobacterium tuberculosis H37Rv after 5 days by standard microdilution method; assay type: functional; conditions: 120 h
# [2] = system: Mycobacterium tuberculosis; experiment: Antimycobacterial activity against Mycobacterium tuberculosis H37Rv under hypoxic condition after 6 days by resazurin assay; assay type: functional; conditions: 144 h
# [3] = system: Mycobacterium tuberculosis; experiment: Antimycobacterial activity against Mycobacterium tuberculosis H37Rv at >MIC after 21 to 28 days; assay type: functional
# [4] = Cytotoxicity against human A549 cells after 72 hrs by resazurin based fluorescence assay; assay type: cell-based; conditions: read-out: MIC
# In short: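 Cytotoxicity read as MMIC, the MIC on the A549 cell line.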
# [5] = Solubility of the compound in 0.1 M phosphate buffer at pH 7.4 after 24 hrs by UV and MS analysis; assay type: physicochemical
# [6] = Octanol-water partition coefficient, log D of the compound by shake-flask method; assay type: physicochemical
# [7] = Fraction unbound in human plasma at 20 uM after 18 hrs by equilibrium dialysis method; assay type: ADME, cell-free
# [8] = Intrinsic clearance in human liver microsomes at 1 uM up to 30 mins by LC-MS/MS analysis; assay type: ADME; conditions: read-out: CLH
# [9] = Intrinsic clearance in rat cryopreserved hepatocytes assessed per 10^6 cells at 1 uM up to 120 mins by LC-MS/MS analysis; assay type: ADME, cell-based, Hepatocyte; conditions: read-out: CLH
# [10] = Permeability of the compound from apical to basolateral side in human Caco2 cells; assay type: ADME, cell-based; conditions: Caco-2, read-out: permeability
# [11] = Permeability of the compound from basolateral to apical side in human Caco2 cells; assay type: ADME, cell-based; conditions: Caco-2, read-out: permeability
# [12] = target: Voltage-gated inwardly rectifying potassium channel KCNH2 (Homo sapiens, UniProt Q12809); experiment: Inhibition of human ERG by medium-throughput electrophysiology
# Sequence of Voltage-gated inwardly rectifying potassium channel KCNH2 (Q12809 whole entry): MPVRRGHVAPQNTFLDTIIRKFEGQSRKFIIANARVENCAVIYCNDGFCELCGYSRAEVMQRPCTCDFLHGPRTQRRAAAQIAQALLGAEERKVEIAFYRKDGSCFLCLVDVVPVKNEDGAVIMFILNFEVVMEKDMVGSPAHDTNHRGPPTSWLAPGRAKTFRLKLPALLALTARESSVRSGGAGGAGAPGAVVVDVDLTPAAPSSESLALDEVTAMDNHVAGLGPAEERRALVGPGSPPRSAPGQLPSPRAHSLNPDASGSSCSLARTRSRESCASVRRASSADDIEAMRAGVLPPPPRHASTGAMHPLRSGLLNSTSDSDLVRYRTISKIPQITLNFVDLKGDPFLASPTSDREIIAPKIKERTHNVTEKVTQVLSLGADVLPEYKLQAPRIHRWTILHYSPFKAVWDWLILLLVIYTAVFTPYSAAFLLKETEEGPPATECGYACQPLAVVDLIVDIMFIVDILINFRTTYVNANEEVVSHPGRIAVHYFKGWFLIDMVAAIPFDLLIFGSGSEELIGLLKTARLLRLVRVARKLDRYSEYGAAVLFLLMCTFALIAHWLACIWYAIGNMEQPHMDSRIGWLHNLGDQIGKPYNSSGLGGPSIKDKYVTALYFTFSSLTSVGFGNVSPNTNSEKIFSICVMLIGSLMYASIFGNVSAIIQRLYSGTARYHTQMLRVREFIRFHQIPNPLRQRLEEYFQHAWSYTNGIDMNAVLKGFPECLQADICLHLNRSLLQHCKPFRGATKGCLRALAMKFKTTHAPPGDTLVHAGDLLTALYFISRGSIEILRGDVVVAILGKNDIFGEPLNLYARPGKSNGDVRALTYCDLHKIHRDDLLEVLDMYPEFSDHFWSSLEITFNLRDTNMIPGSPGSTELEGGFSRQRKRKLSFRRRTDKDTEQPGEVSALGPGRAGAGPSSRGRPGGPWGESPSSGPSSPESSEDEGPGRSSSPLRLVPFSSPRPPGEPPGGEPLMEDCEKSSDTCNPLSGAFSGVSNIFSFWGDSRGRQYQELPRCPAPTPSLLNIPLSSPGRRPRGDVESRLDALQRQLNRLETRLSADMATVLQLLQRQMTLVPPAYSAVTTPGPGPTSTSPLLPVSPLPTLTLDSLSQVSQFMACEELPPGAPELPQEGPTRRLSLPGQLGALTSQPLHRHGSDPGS
# [13] = system: Mycobacterium tuberculosis; experiment: Antimycobacterial activity against Mycobacterium tuberculosis over expressing DprE1 after 5 days by standard microdilution method; assay type: functional; conditions: 120 h
# [14] = system: Mycobacterium tuberculosis; experiment: Antimycobacterial activity against Mycobacterium tuberculosis over expressing InhA after 5 days by standard microdilution method; assay type: functional; conditions: 120 h
# [15] = system: Mycobacterium tuberculosis; experiment: Antimycobacterial activity against Mycobacterium tuberculosis over expressing TopA after 5 days by standard microdilution method; assay type: functional; conditions: 120 h
# [16] = system: Mycobacterium tuberculosis; experiment: Antimycobacterial activity against Mycobacterium tuberculosis over expressing PimA after 5 days by standard microdilution method; assay type: functional; conditions: 120 h
# [17] = Inhibition of Mycobacterium smegmatis recombinant DprE1 using farnesylphosphoryl-beta-D-ribofuranose as substrate assessed as conversion of amplex red to resorufin after 30 mins; design: species or system Mycolicibacterium smegmatis
# In short: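 Msm DprE1 (thioredoxin-6His fusion of Msm Rv3790) at 75 nM, preincubated 30 min with 10 μM FAD. Buffer: 50 mM glycylglycine pH 8.5, 200 mM potassium glutamate, 0.002% Brij-35, 2% DMSO, 25 °C. Started with 300 μM farnesylphosphoryl-β-D-ribofuranose, 0.01 mg/mL HRP and 50 μM Amplex Red.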
# [18] = system: Mycolicibacterium smegmatis; experiment: Binding affinity to Mycobacterium smegmatis recombinant DprE1 assessed as dissociation constant
# In short: (§1)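 Progress curves (fluorescence vs time) recorded at several inhibitor concentrations with 75 nM Msm DprE1 in the FAD/HRP/Amplex Red coupled assay, pH 8.5, 25 °C. A single-step reversible slow-binding model was fitted globally, with vs and vi fitted per concentration and koff and Kiapp shared. Half-life and residence time were derived from koff.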
# [19] = system: Mycolicibacterium smegmatis; experiment: Binding affinity to Mycobacterium smegmatis recombinant DprE1 assessed as half life; in short: as §1
# [20] = system: Mycolicibacterium smegmatis; experiment: Binding affinity to Mycobacterium smegmatis recombinant DprE1 assessed as residence time; in short: as §1
# [21] = system: Mycobacterium tuberculosis; experiment: Bactericidal activity against Mycobacterium tuberculosis H37Rv after 3 days relative to control; assay type: functional
# [22] = system: Mycobacterium tuberculosis; experiment: Bactericidal activity against Mycobacterium tuberculosis H37Rv after 7 days relative to control; assay type: functional
# [23] = system: Staphylococcus aureus; experiment: Antimicrobial activity against Staphylococcus aureus ARC517 at 100 uM; assay type: functional, organism-based
# In short: (§2)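 Nonmycobacterial panel of Candida albicans, Gram-negative and Gram-positive pathogens.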
# [24] = system: Streptococcus pneumoniae; experiment: Antimicrobial activity against Streptococcus pneumoniae ARC548 at 100 uM; assay type: functional, organism-based; in short: as §2
# [25] = system: Haemophilus influenzae; experiment: Antimicrobial activity against Haemophilus influenzae ARC446 at 100 uM; assay type: functional, organism-based; in short: as §2
# [26] = system: Haemophilus influenzae; experiment: Antimicrobial activity against Haemophilus influenzae ARC158 at 100 uM; assay type: functional, organism-based; in short: as §2
# [27] = system: Escherichia coli; experiment: Antimicrobial activity against Escherichia coli ARC523 at 100 uM; assay type: functional, organism-based; in short: as §2
# [28] = system: Escherichia coli; experiment: Antimicrobial activity against Escherichia coli ARC524 at 100 uM; assay type: functional, organism-based; in short: as §2
# [29] = system: Pseudomonas aeruginosa; experiment: Antimicrobial activity against Pseudomonas aeruginosa ARC545 at 100 uM; assay type: functional, organism-based; in short: as §2
# [30] = system: Pseudomonas aeruginosa; experiment: Antimicrobial activity against Pseudomonas aeruginosa ARC546 at 100 uM; assay type: functional, organism-based; in short: as §2
# [31] = system: Klebsiella pneumoniae; experiment: Antimicrobial activity against Klebsiella pneumoniae ARC1865 at 100 uM; assay type: functional, organism-based; in short: as §2
# [32] = system: Mycolicibacterium smegmatis; experiment: Antimicrobial activity against Mycobacterium smegmatis ATCC 607 at 100 uM; assay type: functional, organism-based
# [33] = system: Mycolicibacterium smegmatis; experiment: Antimicrobial activity against Mycobacterium smegmatis mc2155 at 100 uM; assay type: functional, organism-based; conditions: str. MC2 155
# [34] = system: Candida albicans; experiment: Antimicrobial activity against Candida albicans ARC527 at 100 uM; assay type: functional, organism-based; in short: as §2
# [35] = Inhibition of Mycobacterium smegmatis DprE1 Y321H mutant using farnesylphosphoryl-beta-D-ribofuranose as substrate assessed as conversion of amplex red to resorufin after 30 mins; design: species or system Mycolicibacterium smegmatis
# In short: (§3)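 Recombinant M. smegmatis DprE1 (thioredoxin-6His fusion), wild type or Y321H, 75 nM. Enzyme was preincubated 30 min in FAD assay mix: 50 mM glycylglycine pH 8.5, 200 mM potassium glutamate, 10 μM FAD, 0.002% Brij-35, 2% DMSO. Reaction was started with 300 μM farnesylphosphoryl-β-D-ribofuranose, 0.01 mg/mL HRP and 50 μM amplex red at 25 °C.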
# [36] = system: Mycolicibacterium smegmatis; experiment: Ratio of IC50 for Mycobacterium smegmatis DprE1 Y321H mutant to IC50 for Mycobacterium smegmatis recombinant wild type DprE1; in short: as §3
# [37] = Initial plasma concentration in Wistar rat at 2 mg/kg, iv; assay type: ADME, organism-based; design: dose 2 mg/kg, route intravenous
# In short: (§4)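 Male Wistar rats given a single dose, 2 mg/kg intravenously or 10 mg/kg orally. Plasma concentration followed over time, n = 2 per compound. Parameters taken from the plasma curves: C0 (iv), Cmax (oral), AUC0−∞, elimination half-life, plasma clearance, Vss and oral bioavailability.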
# [38] = AUC (0 to infinity) in Wistar rat at 2 mg/kg, iv; assay type: ADME, organism-based; design: dose 2 mg/kg, route intravenous, time infinity; conditions: plasma; in short: as §4
# [39] = Elimination half life in Wistar rat at 2 mg/kg, iv; assay type: ADME, organism-based; design: dose 2 mg/kg, route intravenous; conditions: in vivo, read-out: beta t1/2 (converted); in short: as §4
# [40] = Clearance in Wistar rat at 2 mg/kg, iv; assay type: ADME, organism-based; design: dose 2 mg/kg, route intravenous; conditions: in vivo; in short: as §4
# [41] = Volume of distribution at steady state in Wistar rat at 2 mg/kg, iv; assay type: ADME, organism-based; design: dose 2 mg/kg, route intravenous; conditions: in vivo, read-out: Vdss; in short: as §4
# [42] = Cmax in Wistar rat at 10 mg/kg, po; assay type: ADME, organism-based; design: dose 10 mg/kg, route oral; conditions: in vivo; in short: as §4
# [43] = AUC (0 to infinity) in Wistar rat at 10 mg/kg, po; assay type: ADME, organism-based; design: time infinity, dose 10 mg/kg, route oral; conditions: plasma; in short: as §4
# [44] = Elimination half life in Wistar rat at 10 mg/kg, po; assay type: ADME, organism-based; design: dose 10 mg/kg, route oral; conditions: in vivo, read-out: beta t1/2 (converted); in short: as §4
# [45] = Oral bioavailability in Wistar rat at 10 mg/kg; assay type: ADME, organism-based; conditions: in vivo; in short: as §4
smiles,measurement,setting,value
Cn1ncc(C(=O)N2CCC(Nc3cc(=O)[nH]c4cc(F)c(F)cc34)CC2)c1Cl,MIC,[1],0.4 µM
same,IC80,[2],> 100 µM
same,MBC,[3],0.8 µM
same,MCC at 72 h,[4],> 100 µM
same,solubility at 24 h,[5],26 µM
same,logD,[6],2.2
same,"fraction unbound at 18 h, 20 µM",[7],0.4
same,microsomal CLint at 1 µM,[8],12.5 µL/min/mg
same,hepatocyte CLint at 1 µM,[9],2.4 µL/min/1e6 cells
same,Papp A→B,[10],0.2 ×10⁻⁶ cm/s
same,Papp B→A,[11],11 ×10⁻⁶ cm/s
same,IC50,[12],> 100 µM
same,MIC,[13],> 50 µM
same,MIC,[14],0.4 µM
same,MIC,[15],0.4 µM
same,MIC,[16],0.4 µM
same,IC50,[17],0.006 µM
same,Kdiss,[18],0.00011 s⁻¹
same,T1/2,[19],1.75 h
same,TIME,[20],2.53 h
same,LCK,[21],3
same,LCK,[22],4
same,Activity,[23],inactive
same,Activity,[24],inactive
same,Activity,[25],inactive
same,Activity,[26],inactive
same,Activity,[27],inactive
same,Activity,[28],inactive
same,Activity,[29],inactive
same,Activity,[30],inactive
same,Activity,[31],inactive
same,Activity,[32],inactive
same,Activity,[33],inactive
same,Activity,[34],inactive
same,IC50,[35],> 10 µM
same,fold change (FC),[36],> 143
same,C0,[37],4900 nM
same,AUC(0-inf),[38],1.2 µM·h
same,half-life,[39],0.5 h
same,clearance,[40],34.4 mL/min/kg
same,Vd,[41],0.9 L/kg
same,Cmax,[42],20 nM
same,AUC(0-inf),[43],0.04 µM·h
same,half-life,[44],1.1 h
same,bioavailability,[45],0.3%
